Results reported in PMC6057476 (ACS chemical biology, 2018).

Legend:
Format in all cases: cell-based
[1] = system: transcriptome of MCF-7 cells; assay: RNA-Seq global gene expression; conditions: MCF-7, RNA-Seq; 10 nM E2 + 1 μM 4OHT or 15 μM R4K1
[2] = system: ER-regulated genes PTGES, PR, PS2, EGR3, IGFBP4 in MCF-7 cells; assay: RT-qPCR of ER-regulated native genes, MCF-7; conditions: 10 nM E2, 2 hrs
Procedure, shortened: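 MCF-7 cells in charcoal-dextran-stripped 5% FBS were pretreated with test compound (15 μM, 24 h), 4-hydroxytamoxifen (1 μM, 2 h) or DMSO, then with 10 nM 17β-estradiol for 2 h. Total RNA was assayed by RT-qPCR, normalised to 36B4 and converted to fold change versus DMSO vehicle by ΔΔCt. Error bars are SD.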

MCF-7 cells = assay: Proliferation assay; conditions: 10 nM estradiol, 24 hours
Procedure, shortened: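 MCF-7 cells in charcoal-dextran-stripped 5% FBS were given vehicle or 15 μM test compound, with or without 10 nM estradiol, starting on day 3. Cells were counted 24 h later by brightfield imaging cytometry. Fold change was taken versus vehicle control over three independent experiments, with error bars as SD.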

Structure (SMILES)	reversal of E2-regulated genes of cluster 2 (226 genes) [1]	reversal of E2-regulated genes of cluster 3 (87 genes) [1]	expression of five ER-regulated genes, estradiol [2]	proliferation of MCF-7 cells, estradiol (MCF-7 cells)
CC/C(=C(\c1ccc(O)cc1)c1ccc(OCCN(C)C)cc1)c1ccccc1 [4OHT, 4-hydroxytamoxifen]	reversed fully	reversed fully		
C[C@]12CC[C@@H]3c4ccc(O)cc4CC[C@H]3[C@@H]1CC[C@@H]2O [Estradiol, 17β-estradiol]			induced expression of each of the five genes	stimulated proliferation
